Laboratory results from ChEMBL document CHEMBL3769304, “Potent α-amino-β-lactam carbamic acid ester as NAAA inhibitors. Synthesis and structure-activity relationship (SAR) studies” (Eur J Med Chem, 2016).
Converted amounts (≈) assume the structure as drawn.

Key:
[1] = Half life in rat liver microsomes preincubated for 15 mins followed by NADPH addition measured after 1 hr by LC/MS-MS analysis; type: ADME
[2] = Half life in mouse plasma after 2 hrs by LC/MS-MS analysis; type: ADME, cell-free
[3] = Kinetic solubility of the compound in PBS at pH 7.4 after 24 hrs by UPLC/MS analysis; type: physicochemical; conditions: read-out: Kinetic_solubility
Method in brief: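 Kinetic solubility measured in PBS, pH 7.4; mean of three or more determinations.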

Acid ceramidase = biological target: T1, Acid ceramidase (Homo sapiens, UniProt Q13510); assay: Inhibition of human acid ceramidase by UPLC/MS analysis
T1 sequence (Q13510 whole entry): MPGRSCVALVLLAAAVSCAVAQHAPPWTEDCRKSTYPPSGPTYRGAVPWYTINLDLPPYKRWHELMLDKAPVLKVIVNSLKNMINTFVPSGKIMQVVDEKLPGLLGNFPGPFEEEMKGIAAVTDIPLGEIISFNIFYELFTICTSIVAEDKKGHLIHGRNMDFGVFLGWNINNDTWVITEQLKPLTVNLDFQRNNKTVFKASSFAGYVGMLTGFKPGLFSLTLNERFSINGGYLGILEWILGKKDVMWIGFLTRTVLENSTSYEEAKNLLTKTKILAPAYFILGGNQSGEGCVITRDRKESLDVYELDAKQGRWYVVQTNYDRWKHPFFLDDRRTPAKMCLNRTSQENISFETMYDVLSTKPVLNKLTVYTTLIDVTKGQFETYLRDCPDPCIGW

[4] = Half life in rat plasma after 2 hrs by LC/MS-MS analysis; type: ADME, cell-free
[5] = Half life in mouse liver microsomes preincubated for 15 mins followed by NADPH addition measured after 1 hr by LC/MS-MS analysis; type: ADME
[6] = biological target: T2, Fatty-acid amide hydrolase 1 (Homo sapiens) (UniProt O00519); assay: Inhibition of human FAAH at 10 uM by fluorescence assay
T2 sequence (whole entry): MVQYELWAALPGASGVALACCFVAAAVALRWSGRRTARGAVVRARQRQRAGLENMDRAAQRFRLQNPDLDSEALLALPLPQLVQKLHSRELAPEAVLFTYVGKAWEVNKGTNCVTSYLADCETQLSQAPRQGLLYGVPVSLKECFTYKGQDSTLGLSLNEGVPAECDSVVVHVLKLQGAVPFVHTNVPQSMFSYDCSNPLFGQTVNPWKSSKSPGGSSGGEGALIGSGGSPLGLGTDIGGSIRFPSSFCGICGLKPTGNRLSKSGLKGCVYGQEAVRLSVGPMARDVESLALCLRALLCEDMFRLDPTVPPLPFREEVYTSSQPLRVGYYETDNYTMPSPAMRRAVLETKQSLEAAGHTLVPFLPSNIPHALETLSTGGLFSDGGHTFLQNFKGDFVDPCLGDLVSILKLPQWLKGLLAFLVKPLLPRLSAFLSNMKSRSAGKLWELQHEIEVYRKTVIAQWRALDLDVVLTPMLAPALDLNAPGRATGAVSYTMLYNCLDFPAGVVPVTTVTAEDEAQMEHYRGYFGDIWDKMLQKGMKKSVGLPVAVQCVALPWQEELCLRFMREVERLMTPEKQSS
Method in brief: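 Enzyme source: membrane pellet (105,000 × g, re-suspended in PBS) from HEK293 cells stably transfected with h-FAAH-1; fluorogenic read-out; percent inhibition at 10 µM from two determinations.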

[7] = biological target: T3, N-acylethanolamine-hydrolyzing acid amidase (Homo sapiens, UniProt Q02083); assay: Inhibition of human NAAA expressed in HEK293 cells preincubated for 10 mins followed by N-(4-methyl-2-oxo-chromen-7-yl)-hexadecanamide substrate addition for 50 mins by fluorescence assay; type: cell-based
T3 sequence (Q02083 whole entry): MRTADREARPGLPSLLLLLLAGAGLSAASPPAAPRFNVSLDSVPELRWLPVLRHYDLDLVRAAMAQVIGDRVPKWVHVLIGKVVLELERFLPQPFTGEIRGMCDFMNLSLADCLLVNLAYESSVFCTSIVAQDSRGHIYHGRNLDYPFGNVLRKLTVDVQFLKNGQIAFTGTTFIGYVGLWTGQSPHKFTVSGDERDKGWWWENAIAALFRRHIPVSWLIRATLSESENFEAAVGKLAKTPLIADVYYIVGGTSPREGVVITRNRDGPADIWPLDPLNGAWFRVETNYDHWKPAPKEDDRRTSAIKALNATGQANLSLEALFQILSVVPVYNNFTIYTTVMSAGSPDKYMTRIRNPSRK

Homo sapiens = species: Homo sapiens; assay: Selectivity ratio of IC50 for human acid ceramidase to IC50 for recombinant human NAAA
[8] = biological target: T3, N-acylethanolamine-hydrolyzing acid amidase; assay: Inhibition of human NAAA expressed in HEK293 cells preincubated for 10 mins followed by N-(4-methyl-2-oxo-chromen-7-yl)-hexadecanamide substrate addition for 50 mins by microplate reader analysis

SMILES	half-life [1] [min]	half-life [2] [min]	solubility kinetic at 24 h [3] [µM]	IC50 (Acid ceramidase) [nM]	half-life [4] [min]	half-life [5] [min]	inhibition [6] [%]	IC50 [7] [nM]	Ratio IC50 (Homo sapiens)	IC50 [8] [nM]
O=C(N[C@H]1CNC1=O)OCCCCC1CCCCC1	< 5	41	144 (≈ 38.6 µg/mL)	6270	12	< 5	< 10	–	–	–
Cc1ccc(COC(=O)N[C@H]2CNC2=O)cc1	–	–	–	–	–	–	–	1040	–	–
O=C(N[C@H]1CNC1=O)OCc1ccc2c(c1)CCC2	–	–	–	–	–	–	–	130	–	–
O=C(N[C@H]1CNC1=O)OCc1ccc(C2CCCCC2)cc1	< 5	57	51 (≈ 15.4 µg/mL)	1510	104	5	< 10	–	125	–
O=C(N[C@H]1CNC1=O)OCCCCc1ccccc1	–	–	–	–	–	–	–	1110	–	–
CCCOc1ccc(COC(=O)N[C@H]2CNC2=O)cc1	< 5	31	> 250	2410	> 120	11	< 10	–	–	–
O=C(N[C@H]1CNC1=O)OCCCCc1ccc(C(F)(F)F)cc1	–	–	–	–	–	–	–	73	–	–
O=C(N[C@H]1CNC1=O)OCCCOC1CCCCC1	–	–	–	–	–	–	–	2670	–	–
O=C(N[C@H]1CNC1=O)OCc1ccc2c(c1)OC(F)(F)O2	40	25	> 250	8090	> 120	30	< 10	–	365	–
O=C(N[C@H]1CNC1=O)OCCCCC1CCC(F)(F)CC1	10	33	> 250	10500	7	34	< 10	–	140	–
COc1ccc(CCCCOC(=O)N[C@H]2CNC2=O)cc1	–	–	–	–	–	–	–	520	–	–
O=C(N[C@H]1CNC1=O)OCCCC1CCCCC1	–	–	–	–	–	–	–	44	–	–
CCCCCCCCC(=O)N[C@H]1CNC1=O	–	–	–	–	–	–	–	–	–	340
CCCCc1ccc(COC(=O)N[C@H]2CNC2=O)cc1	< 5	29	83 (≈ 22.9 µg/mL)	390	> 120	< 5	< 10	–	55	–
